Data: publication PMC3770484 (European journal of medicinal chemistry, 2013)

What was measured:
[1] = tested on: tubulin (colchicine site); assay: Inhibition of [3H]colchicine binding to tubulin; details: tubulin 1 μM, [3H]colchicine 5 μM, 10 min at 37 °C, ± SD
Outline: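 Tritiated colchicine (5.0 μM) incubated with 1.0 μM tubulin and test compound at 5.0 or 1.0 μM for 10 min at 37 °C. At this point about 40-60% of maximum colchicine binding occurs in controls. Percent inhibition of binding reported. Compounds inhibiting by more than 80% at 5 μM were retested at 1 μM.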

[2] = tested on: human tumor cell line panel (A549, KB, KBvin, and DU145); assay: SRB cytotoxicity, range over the whole HTCL panel; type: cell-based; details: read-out: GI50 range over HTCL panel
Outline: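 Sulforhodamine B growth assay on human A-549, KB, DU145 and KBvin lines; KBvin is a vincristine-resistant, P-gp-expressing KB subline. Paclitaxel served as reference.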

COc1ccc(/C=C\c2cc(OC)c(OC)c(OC)c2)cc1O [CA4, combretastatin A-4]
Inhibition of colchicine binding (%) inhibition ([1]; inhibitor at 1 μM): 90 ± 0.2%
Inhibition of colchicine binding (%) inhibition ([1]; inhibitor at 5 μM): 98 ± 0.6%

COc1ccc2c(c1)CCCN2c1nc(Cl)nc2ccccc12 [Compound 6d, N-(2′-Chloroquinazol-4′-yl)-6-methoxy-1,2,3,4-tetrahydroquinoline]
GI50 [2]: 1.5 to 1.7 nM
